Experimental data published in ChEMBL document CHEMBL1137361, “WB4101-related compounds: new, subtype-selective alpha1-adrenoreceptor antagonists (or inverse agonists?)” (J Med Chem, 2006).

What was measured:
[1] = target: T1, Alpha-1A adrenergic receptor (Homo sapiens, UniProt P35348); test: Displacement of [3H]prazosin from cloned human adrenergic alpha 1A receptor expressed in CHO cells; assay type: cell-based
T1 sequence (P35348 whole entry): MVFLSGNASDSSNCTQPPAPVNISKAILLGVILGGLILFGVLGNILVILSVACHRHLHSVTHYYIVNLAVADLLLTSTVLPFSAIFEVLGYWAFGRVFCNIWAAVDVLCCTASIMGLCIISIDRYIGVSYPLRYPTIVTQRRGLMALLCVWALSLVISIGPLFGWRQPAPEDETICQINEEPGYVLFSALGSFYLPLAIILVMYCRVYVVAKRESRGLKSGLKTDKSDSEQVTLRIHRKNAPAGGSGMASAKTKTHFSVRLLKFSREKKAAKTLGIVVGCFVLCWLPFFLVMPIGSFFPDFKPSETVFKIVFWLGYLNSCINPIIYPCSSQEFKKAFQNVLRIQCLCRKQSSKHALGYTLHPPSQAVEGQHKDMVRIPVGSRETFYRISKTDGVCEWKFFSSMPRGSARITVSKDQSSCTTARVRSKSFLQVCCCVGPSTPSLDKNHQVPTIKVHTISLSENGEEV
In short: (§1)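 Radioligand binding with [3H]prazosin as the label. Membranes came from CHO cells expressing the cloned human receptor. Affinity is expressed as pKi.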

[2] = target: T2, Alpha-1D adrenergic receptor (Homo sapiens, UniProt P25100); test: Displacement of [3H]prazosin from cloned human adrenergic alpha 1D receptor expressed in CHO cells; assay type: cell-based; in short: as §1
T2 sequence (P25100 whole entry): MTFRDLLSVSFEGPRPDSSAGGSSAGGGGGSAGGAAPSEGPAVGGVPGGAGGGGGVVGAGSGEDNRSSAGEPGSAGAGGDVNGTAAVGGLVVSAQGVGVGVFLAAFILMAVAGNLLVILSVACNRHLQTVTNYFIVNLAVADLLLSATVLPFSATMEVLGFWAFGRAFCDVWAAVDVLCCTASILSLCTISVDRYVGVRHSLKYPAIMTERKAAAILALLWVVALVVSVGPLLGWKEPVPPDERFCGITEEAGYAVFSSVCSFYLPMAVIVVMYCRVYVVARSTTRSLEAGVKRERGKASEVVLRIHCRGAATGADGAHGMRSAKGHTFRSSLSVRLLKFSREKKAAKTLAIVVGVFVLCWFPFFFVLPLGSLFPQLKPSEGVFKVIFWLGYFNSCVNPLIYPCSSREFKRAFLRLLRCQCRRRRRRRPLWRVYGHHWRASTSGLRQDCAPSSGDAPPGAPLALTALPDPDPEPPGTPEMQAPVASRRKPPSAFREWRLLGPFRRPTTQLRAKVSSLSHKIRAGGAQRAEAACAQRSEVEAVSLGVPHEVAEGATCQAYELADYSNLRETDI

[3] = target: T3, Alpha-1B adrenergic receptor (Homo sapiens, UniProt P35368); test: Displacement of [3H]prazosin from cloned human adrenergic alpha 1B receptor expressed in CHO cells; assay type: cell-based; in short: as §1
T3 sequence (P35368 whole entry): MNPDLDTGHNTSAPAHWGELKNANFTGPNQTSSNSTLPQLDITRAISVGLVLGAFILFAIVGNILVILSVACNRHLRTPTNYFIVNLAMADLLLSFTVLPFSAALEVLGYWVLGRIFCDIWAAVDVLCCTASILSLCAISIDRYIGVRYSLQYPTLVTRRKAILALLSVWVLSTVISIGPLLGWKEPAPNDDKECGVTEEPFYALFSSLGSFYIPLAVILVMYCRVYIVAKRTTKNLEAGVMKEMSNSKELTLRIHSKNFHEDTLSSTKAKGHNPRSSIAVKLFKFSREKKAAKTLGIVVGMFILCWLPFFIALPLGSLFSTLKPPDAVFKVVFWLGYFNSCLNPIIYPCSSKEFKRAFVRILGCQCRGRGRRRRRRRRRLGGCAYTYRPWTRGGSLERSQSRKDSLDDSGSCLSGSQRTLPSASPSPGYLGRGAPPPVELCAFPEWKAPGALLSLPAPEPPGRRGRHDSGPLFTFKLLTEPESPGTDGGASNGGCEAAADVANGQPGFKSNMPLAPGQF

[4] = target: Alpha adrenergic receptor (1a and 1d) (Homo sapiens) (UniProt P35348+P25100); test: Selectivity for human adrenergic alpha 1A receptor over human adrenergic alpha 1D receptor
[5] = target: T4, 5-hydroxytryptamine receptor 1A (Rattus norvegicus, UniProt P19327); test: Displacement of [3H]8-OH-DPAT from 5-HT1A receptor in rat hippocampus; assay type: tissue-based
T4 sequence (P19327 whole entry): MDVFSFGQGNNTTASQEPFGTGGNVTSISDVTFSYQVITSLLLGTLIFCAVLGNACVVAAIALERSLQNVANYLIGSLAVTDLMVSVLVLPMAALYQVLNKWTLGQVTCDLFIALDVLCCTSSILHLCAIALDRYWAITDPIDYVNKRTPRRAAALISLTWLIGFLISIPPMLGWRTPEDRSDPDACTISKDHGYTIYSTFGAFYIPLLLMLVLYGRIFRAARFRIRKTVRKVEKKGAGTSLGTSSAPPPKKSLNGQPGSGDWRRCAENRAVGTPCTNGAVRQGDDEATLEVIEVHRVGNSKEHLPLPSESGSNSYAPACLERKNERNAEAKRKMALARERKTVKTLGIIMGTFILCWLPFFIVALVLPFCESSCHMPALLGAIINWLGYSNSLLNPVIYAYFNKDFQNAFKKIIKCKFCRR
In short: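 Radioligand binding with [3H]-8-OH-DPAT in membrane preparations from rat hippocampus. Affinity is expressed as pKi.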

[6] = target: Adrenergic receptors; alpha-1 A & B (Homo sapiens) (UniProt P35348+P35368); test: Selectivity for human adrenergic alpha 1B receptor over human adrenergic alpha 1A receptor; assay type: protein assay
[7] = Selectivity for 5HT1A receptor in rat hippocampus over human adrenergic alpha 1A receptor; assay type: tissue-based
Cavia porcellus [8] = species on record: Cavia porcellus; test: Inverse agonist effect on calcium-induced increase in resting tension of calcium-depleted guinea pig thoracic aorta at 10 nM; assay type: functional
In short: (§2)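 Guinea pig thoracic aorta was calcium-depleted and preincubated with antagonist, then challenged with Ca2+. The Ca2+-induced increase in resting tone was compared with the increase after the same Ca2+ challenge in the absence of antagonist.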

[9] = target: T5, Alpha-1A adrenergic receptor (Rattus norvegicus, UniProt P43140); test: Activity at adrenergic alpha 1A receptor assessed as antagonsim of noradrenaline-induced contraction of […]; assay type: functional, tissue-based, Sprague-Dawley; conditions: read-out: pA2 (converted)
T5 sequence (P43140 whole entry): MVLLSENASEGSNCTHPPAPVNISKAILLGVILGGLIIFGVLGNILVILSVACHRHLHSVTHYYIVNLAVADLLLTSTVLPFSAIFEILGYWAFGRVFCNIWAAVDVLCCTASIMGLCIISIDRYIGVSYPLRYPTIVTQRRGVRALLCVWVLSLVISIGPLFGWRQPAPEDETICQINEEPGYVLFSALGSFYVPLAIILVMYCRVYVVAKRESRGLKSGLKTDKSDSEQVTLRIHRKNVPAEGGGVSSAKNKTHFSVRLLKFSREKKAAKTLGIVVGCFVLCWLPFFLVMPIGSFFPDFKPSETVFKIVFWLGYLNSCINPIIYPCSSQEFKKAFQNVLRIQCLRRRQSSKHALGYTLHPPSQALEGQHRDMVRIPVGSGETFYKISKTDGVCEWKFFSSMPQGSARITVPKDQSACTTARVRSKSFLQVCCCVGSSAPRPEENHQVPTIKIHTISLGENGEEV
In short: (§3)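 Rat vas deferens, prostatic portion. Contraction was induced with (-)-noradrenaline, and blocking activity was measured as antagonism of that contraction.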

[10] = target: T6, Alpha-2A adrenergic receptor (Rattus norvegicus, UniProt P22909); test: Activity at adrenergic alpha 2A receptor assessed as antagonism on clonidine-inhibited twitch responses of field-stimulated Sprague-Dawley rat vas deferens; conditions: read-out: pA2 (converted)
T6 sequence (P22909 whole entry): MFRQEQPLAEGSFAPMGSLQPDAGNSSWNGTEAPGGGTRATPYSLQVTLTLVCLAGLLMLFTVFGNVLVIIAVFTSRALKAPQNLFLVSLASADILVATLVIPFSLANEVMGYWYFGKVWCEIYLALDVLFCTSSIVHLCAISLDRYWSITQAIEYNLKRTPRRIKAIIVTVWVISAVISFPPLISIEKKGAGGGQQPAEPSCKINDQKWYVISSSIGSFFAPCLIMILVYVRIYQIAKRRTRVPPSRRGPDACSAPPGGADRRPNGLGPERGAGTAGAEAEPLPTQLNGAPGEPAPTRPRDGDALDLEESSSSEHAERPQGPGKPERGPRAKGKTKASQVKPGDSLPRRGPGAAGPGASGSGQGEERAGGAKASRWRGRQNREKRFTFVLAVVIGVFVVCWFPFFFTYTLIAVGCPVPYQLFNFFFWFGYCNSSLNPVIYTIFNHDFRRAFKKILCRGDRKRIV

[11] = target: T7, Alpha-1D adrenergic receptor (Rattus norvegicus, UniProt P23944); test: Activity at adrenergic alpha 1D receptor assessed as antagonism on noradrenaline-induced contraction of Sprague-Dawley rat thoracic aorta; assay type: functional, tissue-based; conditions: read-out: pA2 (converted)
T7 sequence (P23944 whole entry): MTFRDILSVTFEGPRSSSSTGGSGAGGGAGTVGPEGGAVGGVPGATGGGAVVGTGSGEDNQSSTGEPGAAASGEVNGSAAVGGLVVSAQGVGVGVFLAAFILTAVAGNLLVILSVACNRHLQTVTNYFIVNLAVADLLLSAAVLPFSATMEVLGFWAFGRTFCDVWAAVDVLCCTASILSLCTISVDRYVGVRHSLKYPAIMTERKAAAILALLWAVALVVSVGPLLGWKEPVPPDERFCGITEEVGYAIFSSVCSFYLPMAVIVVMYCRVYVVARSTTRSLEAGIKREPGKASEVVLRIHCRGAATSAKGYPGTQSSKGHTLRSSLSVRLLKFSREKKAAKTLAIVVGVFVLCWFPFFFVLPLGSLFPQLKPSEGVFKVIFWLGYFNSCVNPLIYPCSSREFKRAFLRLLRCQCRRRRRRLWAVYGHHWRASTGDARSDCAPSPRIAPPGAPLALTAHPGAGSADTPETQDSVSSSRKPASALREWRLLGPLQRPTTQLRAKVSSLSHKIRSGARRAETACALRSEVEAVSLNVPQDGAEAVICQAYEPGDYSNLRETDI
In short: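 Rat thoracic aorta contracted with (-)-noradrenaline. Blocking activity was measured as antagonism of the contraction.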

Cavia porcellus [12] = species on record: Cavia porcellus; test: Inverse agonist effect on calcium-induced increase in resting tension of calcium-depleted guinea pig thoracic aorta at 100 nM; assay type: functional; in short: as §2
[13] = target: T5, Alpha-1A adrenergic receptor; test: Activity at adrenergic alpha 1A receptor assessed as antagonism of noradrenaline-induced contraction of Sprague-Dawley rat vas deferens; assay type: functional, tissue-based; conditions: read-out: pA2 (converted); in short: as §3

| Ki [1] [nM] | Ki [2] [nM] | Ki [3] [nM] | Selectivity ratio [4] | Ki [5] [nM] | Selectivity ratio [6] | Selectivity ratio [7] | Structure (SMILES) | Activity (Cavia porcellus [8]) [%] | Kb [9] [nM] | Kb [10] [nM] | Kb [11] [nM] | Activity (Cavia porcellus [12]) [%] | Kb [13] [nM] |
| --- | --- | --- | --- | --- | --- | --- | --- | --- | --- | --- | --- | --- | --- |
| 324 | 955 | 550 | 3 | 3630 | 1.7 | 11.2 | COc1ccc2ccccc2c1OCCNC[C@@H]1COc2cc3c(cc2O1)CCCC3 | – | – | – | – | – | – |
| 11.5 | 15.8 | 49 | 1.3 | 132 | 4.3 | 11.5 | COc1ccc2c(c1OCCNC[C@@H]1COc3ccccc3O1)CCCC2 | – | – | – | – | – | – |
| 16.2 | 53.7 | 61.7 | 3.3 | 363 | 3.8 | 22.4 | COc1ccc(-c2ccccc2)cc1OCCNC[C@@H]1COc2ccccc2O1 | – | – | – | – | – | – |
| 102 | 295 | 427 | 2.9 | 1000 | 4.2 | 9.8 | COc1cccc(OC)c1OCCNC[C@@H]1COc2cc3ccccc3cc2O1 | – | – | – | – | – | – |
| 100 | 204 | 398 | 2 | 501 | 4 | 5 | COc1cccc(OC)c1OCCNC[C@@H]1COc2cc3c(cc2O1)CCCC3 | – | – | – | – | – | – |
| – | – | – | – | – | – | – | COc1cccc(OC)c1OCCNCC1COc2ccccc2O1 (stereo not given) | 25 | 0.661 | 257 | – | – | – |
| 234 | 363 | 550 | 1.5 | 871 | 2.3 | 3.7 | COc1cc(-c2ccccc2)ccc1OCCNC[C@@H]1COc2ccccc2O1 | – | – | – | – | – | – |
| 9.33 | 28.8 | 151 | 3.1 | 77.6 | 16.2 | 8.3 | COc1cccc(-c2ccccc2)c1OCCNC[C@@H]1COc2ccccc2O1 | – | – | – | – | – | – |

| Structure (SMILES) | Ki [1] [nM] | Ki [2] [nM] | Ki [3] [nM] | Selectivity ratio [4] | Ki [5] [nM] | Selectivity ratio [6] | Selectivity ratio [7] | Activity (Cavia porcellus [8]) [%] | Kb [9] [nM] | Kb [10] [nM] | Kb [11] [nM] | Activity (Cavia porcellus [12]) [%] | Kb [13] [nM] |
| --- | --- | --- | --- | --- | --- | --- | --- | --- | --- | --- | --- | --- | --- |
| COc1cccc(OC)c1OCCNC[C@H]1COc2ccccc2O1.Cl | 0.407 | – | – | – | 2.45 | – | – | 10 | 0.324 | 120 | 0.631 | 27 | – |
| COc1cccc(OC)c1OCCNC[C@@H]1COc2ccccc2O1 | 11.2 | – | – | – | 40.7 | – | – | – | 20 | 457 | 22.4 | – | 16.2 |
